FN deposition inh – inhibitors of fibronectin matrix deposition, primary screen, AH1F cells, Alexa488-fibronectin fluorescence, plate reader; actives 0.086% (n = 350,000); inhibition, % at 12.6 µM; AH1F fibroblasts, overnight;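 active = mean inhibition across replicates of 30% or more, regardless of how many single replicates reach that level; inconclusive = mean under 30% yet at least half of replicates reach 30%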;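 also: positive control wells lacked labelled fibronectin entirely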
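Measured by – fluorescence 485/525 nm · System – AH1F fibroblast monolayer, labelled fibronectin deposition · Amount – 10000 cells per well · Buffer or medium – serum-reduced DMEM (2% serum) · Doses – single dose, pinned · Also added – fluorescent fibronectin at 24 nM final · Schedule – 1 h cell attachment, overnight exposure to compound and label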
Ecoli rRNA inh – reduced GFP signal of wild-type E. coli, primary screen, bacterial rRNA inhibitor project, GFP/RFP fluorescence, OD600, single point; E. coli WT GFP vs humanized-ribosome RFP mutants, 24 h; stronger effect = lower value; DMSO median 0, no signal -100; GFP signal change (wild-type ribosome), % (test concentration not listed); actives 1.6% (n = 350,000); AID 720706, 2013;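 active = significant combined selectivity score with lowered wild-type GFP, culture density cut under 30%, mutant RFP and density less affected; inactive = any of these conditions unmet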
Env fusion inh – inhibitors of HIV-1 Env-driven cell-cell fusion, primary screen, HeLa-JRFL effector, CEM21 target cells, luciferase | inhibition, % at 12.3 µM | actives 1.1% (n = 360,000) | AID 651610, 2012;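 active = mean replicate inhibition score of at least 50 and every replicate individually at or above 50; inconclusive = only one of the two criteria met; inactive = mean below 50 and not all replicates reaching 50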;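 also: 0% = plate neutral controls and 100% = maraviroc near 300 nM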
PvdQ acylase – P. aeruginosa PvdQ acylase inhibitors, primary screen, biochemical, fluorescence, plate reader and imaging, single point. PvdQ acylase [Pseudomonas aeruginosa LESB58]. purified PvdQ acylase. inhibition, % at 10 µM. actives 0.063% (n = 340,000). AID 488965, 2010; in the data active = inhibition above about 30%, passing the limit was not always enough; inconclusive = no clear call, values can overlap the other calls;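 also: 0% = vehicle neutral wells and 100% = reference inhibitor wells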
ERp5 inh – inhibitors of ERp5-driven insulin aggregation, primary screen, biochemical, turbidity, absorbance 650 nm, single point. 90 min. inhibition, % at 9.99 µM. actives 0.05% (n = 350,000);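 active = mean replicate inhibition above about 25%, with every replicate also reaching it, limit read from the data, passing the limit was not always enough; inconclusive = only one of those two criteria met; inactive = neither criterion met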
PDI turbidity – inhibitors of human PDI, primary screen, biochemical, turbidity, single point, plate reader | Protein disulfide-isomerase (Homo sapiens), P07237 | PDI insulin aggregation turbidity, A650, 90 min | inhibition, % at 10 µM | actives 0.052% (n = 350,000) | AID 588391, 2011;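 active = mean inhibition across replicates of 30% or more, whatever share of single replicates reach that level; inconclusive = mean inhibition below 30% while every single replicate reaches 30%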
Target sequence (P07237 whole entry, looked up): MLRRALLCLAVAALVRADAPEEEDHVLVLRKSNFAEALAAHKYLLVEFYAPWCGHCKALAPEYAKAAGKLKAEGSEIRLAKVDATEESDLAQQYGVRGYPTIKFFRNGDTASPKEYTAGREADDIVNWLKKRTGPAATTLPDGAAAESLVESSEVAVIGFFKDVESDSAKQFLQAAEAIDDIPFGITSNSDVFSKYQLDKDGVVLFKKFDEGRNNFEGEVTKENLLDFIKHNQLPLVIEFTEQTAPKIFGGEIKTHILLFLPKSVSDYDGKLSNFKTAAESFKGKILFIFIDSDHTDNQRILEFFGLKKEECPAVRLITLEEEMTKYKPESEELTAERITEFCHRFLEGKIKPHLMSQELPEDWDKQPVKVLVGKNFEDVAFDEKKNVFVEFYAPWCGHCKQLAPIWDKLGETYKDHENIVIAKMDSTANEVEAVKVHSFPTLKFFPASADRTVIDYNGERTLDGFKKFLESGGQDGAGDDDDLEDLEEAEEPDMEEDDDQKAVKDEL
AID977621 – growth inhibition of wild-type GFP E. coli, dose response, H69 mutant RFP, cherry-pick; E. coli wild-type GFP strain growth, fluorescence, 24 h; shares compounds with Ecoli rRNA inh; activity change, negative = inhibition at 50 µM; AID 977621, 2014; 1,900 tested, under 10 active;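 active = Wild-type ribosome reporter drop at least double the humanized mutant ribosome reporter drop, growth loss under a set limit; inconclusive = no clear call, values can overlap the other calls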;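 also: wild-type GFP and H69 mutant RFP strains grown together 50/50 in each well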
AID977628 – E. coli growth inhibition, wild-type GFP versus h24 humanized RFP strain, dose response, h24 mutant RFP vs wild-type GFP, cherry-pick; shares compounds with Ecoli rRNA inh; E. coli WT GFP strain growth, fluorescence, 24 h; activity change, negative = inhibition at 50 µM; 1,900 tested, under 10 active;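 active = compound lowering the normal-ribosome reporter at least twice as much as the humanized-ribosome reporter, growth loss under a set limit; inconclusive = no clear call, values can overlap the other calls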;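 also: wild-type GFP and h24 humanized RFP strains co-cultured 1 to 1 per well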
An asterisk follows results filed as active; [ ] = another dose, or the depositor's remark. Shown are actives, neighbours in structure and some others; about 2.2% of the full set was active somewhere.

What do the screens show for `CNC[C@@H]1Oc2ccc(NC(=O)Nc3cccc4ccccc34)cc2C(=O)N([C@H](C)CO)C[C@@H]1C`?
Ecoli rRNA inh: -1; ERp5 inh: 0

Results for CC(C)(C)CC(=O)Nc1ccccc1N1CCN(c2ccccc2)CC1 ?
FN deposition inh: -16; Ecoli rRNA inh: -19*; Env fusion inh: 21; PvdQ acylase: -2; ERp5 inh: -3; PDI turbidity: -4; AID977621: -18; AID977628: -14

Results for CCCn1c(NCc2ccc3c(c2)OCO3)nc2ccccc21 ?
Ecoli rRNA inh: -22*; PvdQ acylase: -8; ERp5 inh: 4; PDI turbidity: -1; AID977628: inconclusive

Results for CC1CCCC(NC(=O)COC(=O)Cc2c[nH]c3ccccc23)C1C (stereo unspecified) ?
FN deposition inh: 6; Ecoli rRNA inh: -29*; Env fusion inh: 2; PvdQ acylase: -12; ERp5 inh: 1; PDI turbidity: 1; AID977621: -14; AID977628: -13

Results for O=C(Nc1ccccc1)N1CCCCN2[C@@H](CO)[C@H](c3ccc(Br)cc3)[C@@H]2C1 ?
Ecoli rRNA inh: -23*; ERp5 inh: 0; AID977628: inconclusive

How did Cn1c(SCC(=O)NC2CCCCC2)nnc1-c1ccccc1F do in these assays?
FN deposition inh: 5; Ecoli rRNA inh: 7; Env fusion inh: -8; PvdQ acylase: -10; ERp5 inh: 1; PDI turbidity: -1

What do the screens show for `O=C(Cc1cccs1)N/N=C/c1ccccn1`?
FN deposition inh: -1; Ecoli rRNA inh: 8; Env fusion inh: -5; PvdQ acylase: -22; ERp5 inh: 2; PDI turbidity: 10

How did C[C@]12C(=O)N(c3ccc(F)cc3)C(=O)N1[C@@H]1c3ccccc3OC[C@@H]1[C@H]2c1ccccc1 do in these assays?
FN deposition inh: 4; Ecoli rRNA inh: -25*; Env fusion inh: 4; PvdQ acylase: -4; ERp5 inh: -2; PDI turbidity: 6; AID977621: 0.48; AID977628: -15

What do the screens show for `O=C(COC(=O)C1CC2C=CC1C2)Nc1ccc([N+](=O)[O-])cc1` (stereo unspecified)?
FN deposition inh: 4; Ecoli rRNA inh: -31*; Env fusion inh: 31; PvdQ acylase: -19; ERp5 inh: 4; PDI turbidity: -3; AID977621: -17; AID977628: -12

How did BrC(=C\c1ccccc1)/C=N/N1CCN(Cc2ccccc2)CC1 do in these assays?
PvdQ acylase: -12; PDI turbidity: 2

Results for C[C@@H]1CN([C@H](C)CO)C(=O)Cc2cc(NS(=O)(=O)c3cccs3)ccc2O[C@@H]1CN(C)S(=O)(=O)c1cccs1 ?
Ecoli rRNA inh: -2; Env fusion inh: -3[16.7 µM]

How did C[C@@H]1CCCCO[C@H](CN(C)CC2CC2)[C@@H](C)CN([C@H](C)CO)C(=O)c2cc(NC(=O)CCC(F)(F)F)ccc2O1 do in these assays?
Ecoli rRNA inh: 0; ERp5 inh: 8

Results for CC(C)C[C@@H](CSc1ccccc1)N1CCN(CC(C)C)CCC1=O ?
FN deposition inh: -9; Ecoli rRNA inh: -23*; Env fusion inh: -9; PvdQ acylase: -3; ERp5 inh: -5; PDI turbidity: 1; AID977621: inconclusive

What do the screens show for `Clc1cccc(OCc2nc(-c3ccncc3)n[nH]2)c1`?
FN deposition inh: 6; Ecoli rRNA inh: -22*; Env fusion inh: 19; PvdQ acylase: -10; ERp5 inh: -2; PDI turbidity: 0; AID977621: -1.1

What do the screens show for `CN1CCN(c2c(/C=N/O)c3ccccc3n2C)CC1`?
FN deposition inh: 2; Ecoli rRNA inh: 5; Env fusion inh: 10; PvdQ acylase: -1; ERp5 inh: 1; PDI turbidity: 11

How did CN1N=C2c3ccccc3CCC2C1c1ccc(F)cc1 (stereo unspecified) do in these assays?
FN deposition inh: 9; Ecoli rRNA inh: -16*; Env fusion inh: -1; ERp5 inh: -1; PDI turbidity: 4; AID977621: -9.4; AID977628: inconclusive

Results for COc1ccc(CC(=O)Oc2ccc(C)cc2C)cc1 ?
FN deposition inh: 2; Ecoli rRNA inh: -23*; Env fusion inh: 3; PvdQ acylase: 5; ERp5 inh: -3; PDI turbidity: 0; AID977621: -5.7; AID977628: -5.9

How did O=C1NC[C@H](Cc2ccccc2)N(C[C@H]2CCCN2C[C@H](Cc2ccccc2)N2C[C@H](Cc3ccc(O)cc3)N(CC3CCCCCC3)C(=O)C2=O)C1=O do in these assays?
FN deposition inh: 6; Ecoli rRNA inh: -5; Env fusion inh: -13; PvdQ acylase: -22; ERp5 inh: -1; PDI turbidity: inconclusive

Results for CCOC(=O)CN(C(=O)CSc1nnc(CNc2ccc(C)cc2C)n1CC)c1ccccc1 ?
FN deposition inh: 15; Env fusion inh: -27; PvdQ acylase: -10; PDI turbidity: 5

How did Cc1noc(C)c1S(=O)(=O)N(C)C[C@@H]1Oc2ccc(NC(=O)Nc3ccc4c(c3)OCO4)cc2CC(=O)N([C@@H](C)CO)C[C@H]1C do in these assays?
Ecoli rRNA inh: -2; ERp5 inh: 5

What do the screens show for `CCCC(=O)Nc1ccc2c(c1)C(=O)N(C)C[C@H](OC)[C@H](C)CN(C(=O)CC)[C@@H](C)CO2`?
FN deposition inh: -6; Ecoli rRNA inh: 0

Source: PubChem BioAssay
